Assay [1] concerns the target T1, DNA topoisomerase 1 (Homo sapiens) (UniProt P11387).
T1 sequence (whole entry): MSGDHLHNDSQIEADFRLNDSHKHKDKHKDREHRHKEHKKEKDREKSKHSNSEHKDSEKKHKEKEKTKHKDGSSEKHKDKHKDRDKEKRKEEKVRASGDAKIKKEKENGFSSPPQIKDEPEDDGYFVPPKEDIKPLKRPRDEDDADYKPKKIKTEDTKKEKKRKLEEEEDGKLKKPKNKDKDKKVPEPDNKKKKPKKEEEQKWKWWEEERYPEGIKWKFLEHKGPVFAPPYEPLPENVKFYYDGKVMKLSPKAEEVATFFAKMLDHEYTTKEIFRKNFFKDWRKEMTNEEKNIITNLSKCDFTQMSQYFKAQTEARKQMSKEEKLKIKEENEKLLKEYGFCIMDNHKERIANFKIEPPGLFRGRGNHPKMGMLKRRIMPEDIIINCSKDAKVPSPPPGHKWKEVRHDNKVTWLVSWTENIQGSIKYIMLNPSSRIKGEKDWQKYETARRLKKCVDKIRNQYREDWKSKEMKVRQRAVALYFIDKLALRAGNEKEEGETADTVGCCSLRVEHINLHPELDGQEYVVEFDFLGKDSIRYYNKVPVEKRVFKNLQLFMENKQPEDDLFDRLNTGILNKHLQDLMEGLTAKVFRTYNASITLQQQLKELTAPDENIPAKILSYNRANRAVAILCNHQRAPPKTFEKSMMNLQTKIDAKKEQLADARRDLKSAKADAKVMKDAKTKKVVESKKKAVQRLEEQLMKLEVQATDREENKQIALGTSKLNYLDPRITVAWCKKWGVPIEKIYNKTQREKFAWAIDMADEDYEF
The assay can be described thus: Inhibition of human DNA topoisomerase-1 at 100 uM using supercoiled pBR322 DNA as substrate after 30 mins by ethidium bromide staining based agarose gel electrophoresis relative to control. In a few lines:
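Recombinant human topo I, 1 unit (the amount that fully relaxes supercoiled pBR322), with 100 ng pBR322 DNA at 37 °C for 30 min in 10 mM Tris-HCl pH 7.9, 150 mM NaCl, 0.1% BSA. Compounds were screened at 100 µM, and those above 30% inhibition were retested at 20 µM. Products ran on 1% agarose at 15 V for 7 h in TAE with ethidium bromide staining. Mean ± S.D. from three experiments in triplicate.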

For assay [2], the target named is DNA topoisomerase 2-alpha (Homo sapiens) (UniProt P11388). The assay can be described thus: Inhibition of human DNA topoisomerase-2alpha at 100 uM using supercoiled pBR322 DNA as substrate after 30 mins by ethidium bromide staining based agarose gel electrophoresis relative to control. The essentials: (§1)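 Human topo IIα, 1 unit set by full relaxation of pBR322, with 100 ng pBR322 for 30 min in 10 mM Tris-HCl pH 7.9, 50 mM NaCl, 5 mM MgCl2, 1 mM EDTA and BSA. Stop was with EDTA. Screening was at 100 µM, with retest at 20 µM if inhibition exceeded 30%. Gel was 1% agarose at 25 V for 4 h in TAE, stained with ethidium bromide. Mean ± S.D. from three experiments in triplicate.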

A short description of assay [3]: Antiproliferative activity against human HCT15 cells after 72 hrs by CCK8 assay. The format is functional, cell-based. The following applies: HCT-15, 72 h. In a few lines: (§2)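 Cells seeded at 2–4 × 10^4 per well, grown overnight in medium with 10% FBS at 37 °C and 5% CO2. After 4 h FBS starvation they were exposed to graded compound concentrations for 72 h. CCK-8 was added for a further 4 h and absorbance read at 450 nm. IC50 came from a four-parameter logistic fit.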
On the technique in general: Formazan colour is commonly taken as a measure of viable cells.

A short description of assay [4]: Antiproliferative activity against human T47D cells after 72 hrs by CCK8 assay. The format is functional, cell-based. The essentials:
as §2

Assay [5] in a line: Antiproliferative activity against human DU145 cells after 72 hrs by CCK8 assay. The format is functional, cell-based. The note with it: DU-145, 72 h. In a few lines: as §2
Assay [6] can be described thus: Antiproliferative activity against human HeLa cells after 72 hrs by CCK8 assay. In kind it is functional, cell-based. In a few lines: as §2
Assay [7] concerns the target DNA topoisomerase 2-alpha (Homo sapiens) (UniProt P11388). The assay can be described thus: Inhibition of human DNA topoisomerase-2alpha at 20 uM using supercoiled pBR322 DNA as substrate after 30 mins by ethidium bromide staining based agarose gel electrophoresis relative to control. The essentials: as §1

DNA topoisomerase 2-alpha (Homo sapiens), sequence (P11388 whole entry): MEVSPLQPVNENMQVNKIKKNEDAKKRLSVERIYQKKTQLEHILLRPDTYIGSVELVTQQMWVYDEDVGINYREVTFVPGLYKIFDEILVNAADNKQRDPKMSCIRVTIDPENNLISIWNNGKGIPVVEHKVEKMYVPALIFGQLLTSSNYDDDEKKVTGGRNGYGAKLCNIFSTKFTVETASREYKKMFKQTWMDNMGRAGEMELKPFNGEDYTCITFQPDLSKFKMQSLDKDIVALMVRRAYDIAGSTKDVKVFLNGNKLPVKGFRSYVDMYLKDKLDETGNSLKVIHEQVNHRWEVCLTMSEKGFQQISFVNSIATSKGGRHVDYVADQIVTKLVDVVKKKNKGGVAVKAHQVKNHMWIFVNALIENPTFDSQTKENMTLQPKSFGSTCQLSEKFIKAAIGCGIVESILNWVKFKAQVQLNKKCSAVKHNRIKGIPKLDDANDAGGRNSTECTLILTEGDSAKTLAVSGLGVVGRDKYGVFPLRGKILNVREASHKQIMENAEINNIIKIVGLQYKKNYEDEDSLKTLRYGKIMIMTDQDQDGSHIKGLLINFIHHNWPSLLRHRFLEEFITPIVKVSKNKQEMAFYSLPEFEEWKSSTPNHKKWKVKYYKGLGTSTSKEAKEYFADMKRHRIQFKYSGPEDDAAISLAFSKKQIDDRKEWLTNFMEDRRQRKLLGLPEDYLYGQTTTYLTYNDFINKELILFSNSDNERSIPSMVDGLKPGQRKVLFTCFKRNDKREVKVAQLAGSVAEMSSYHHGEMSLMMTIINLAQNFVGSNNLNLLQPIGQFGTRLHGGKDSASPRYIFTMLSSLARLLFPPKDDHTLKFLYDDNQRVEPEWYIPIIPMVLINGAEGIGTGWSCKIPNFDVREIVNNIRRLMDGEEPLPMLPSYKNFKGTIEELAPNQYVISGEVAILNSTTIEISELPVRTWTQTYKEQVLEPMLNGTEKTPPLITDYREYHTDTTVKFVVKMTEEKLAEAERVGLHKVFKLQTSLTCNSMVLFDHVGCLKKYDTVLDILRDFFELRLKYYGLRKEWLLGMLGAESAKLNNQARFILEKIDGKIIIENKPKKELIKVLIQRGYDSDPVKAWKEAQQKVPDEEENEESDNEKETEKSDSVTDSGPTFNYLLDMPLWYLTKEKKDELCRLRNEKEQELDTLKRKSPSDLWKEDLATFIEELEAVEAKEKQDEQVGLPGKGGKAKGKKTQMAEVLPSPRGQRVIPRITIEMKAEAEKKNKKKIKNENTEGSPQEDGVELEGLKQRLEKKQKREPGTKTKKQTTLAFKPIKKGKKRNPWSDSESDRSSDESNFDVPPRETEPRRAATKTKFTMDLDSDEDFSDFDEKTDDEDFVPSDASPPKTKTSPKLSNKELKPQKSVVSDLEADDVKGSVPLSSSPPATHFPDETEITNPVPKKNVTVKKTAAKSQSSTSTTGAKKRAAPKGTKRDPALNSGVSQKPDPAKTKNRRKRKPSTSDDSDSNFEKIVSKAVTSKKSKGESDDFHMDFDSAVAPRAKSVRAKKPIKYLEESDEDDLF

For orientation: inhibition means the relative decrease from the control value, in per cent. The low end stands for little suppression, the high end for strong suppression. What is called IC50 is the concentration that inhibits the measured activity by half. Low readings indicate higher potency, high ones lower potency. As for `Oc1cccc(-c2cc(-c3ccccn3)nc3c2Cc2ccccc2-3)c1`, the inhibition in assay [1] worked out at 2.4%; in assay [2], 3.5%. In addition, the IC50 in assay [3], in assay [4], in assay [5] and in assay [6] was more than 50 µM each time.

`Oc1ccccc1-c1cc(-c2ccsc2)nc2c1Cc1ccccc1-2`: the inhibition in assay [1] is 12.8%; in assay [2] it was 50.2%; in assay [7], 4.9%. For the same compound, the IC50 in assay [3], in assay [4], in assay [5] and in assay [6] was more than 50 µM in each case.

Consider `c1ccc(-c2cc(-c3ccoc3)nc3c2Cc2ccccc2-3)cc1`, for which the inhibition came out at 6.4% in assay [1] and 3.9% in assay [2]. Further, the 50% inhibitory concentration (IC50) in assay [3] stood at 7.05 µM; in assay [4] it was 17.4 µM; in assay [5] it was 1.09 µM; in assay [6], 10.8 µM.

As for `Oc1ccccc1-c1cc(-c2ccncc2)nc2c1Cc1ccccc1-2`, the inhibition is 0% in assay [1], 75.2% in assay [2] and 0.9% in assay [7]. Also, the IC50 in assay [3] was 2.18 µM; in assay [4], 2.44 µM; in assay [5], 4.7 µM; in assay [6] it was 5.78 µM.

In the case of `Oc1ccc(-c2cc(-c3cccnc3)nc3c2Cc2ccccc2-3)cc1`, the inhibition in assay [1] worked out at 0%; in assay [2], 4%. The IC50 in assay [3], in assay [4], in assay [5] and in assay [6] was more than 50 µM throughout.

Take `c1ccc(-c2cc(-c3ccco3)nc3c2Cc2ccccc2-3)cc1`: the inhibition in assay [1] amounted to 18.7%; in assay [2], 41.3%; in assay [7] it was 5.7%. Moreover, the IC50 in assay [3] is more than 50 µM; in assay [5], 7.74 µM; in assay [6], 16.6 µM.

For the compound `Oc1cccc(-c2cc(-c3cccnc3)nc3c2Cc2ccccc2-3)c1`, the inhibition in assay [1] is 1.5%; in assay [2], 18.5%. For the same compound, the 50% inhibitory concentration (IC50) in assay [3] worked out at 1.87 µM; in assay [4], 1.17 µM; in assay [5], 2.8 µM; in assay [6] it was 5.19 µM.

As to `Oc1ccccc1-c1cc(-c2ccoc2)nc2c1Cc1ccccc1-2`, the values for the inhibition in assay [1] and in assay [2] were 0.4% and 1.8%, respectively. For the same compound, the 50% inhibitory concentration (IC50) in assay [3], in assay [4], in assay [5] and in assay [6] was more than 50 µM throughout.

For `c1ccc(-c2cc(-c3ccccn3)nc3c2Cc2ccccc2-3)cc1`, the figures for the inhibition in assay [1] and in assay [2] were 12.3% and 0%, respectively.

With `c1ccc(-c2cc(-c3ccncc3)nc3c2Cc2ccccc2-3)cc1`, the inhibition in assay [1] turned out to be 0%; in assay [2], 2.3%. Moreover, the IC50 in assay [3] is 16.4 µM; in assay [4], more than 50 µM; in assay [5], more than 50 µM; in assay [6], more than 50 µM.

Regarding `Oc1ccc(-c2cc(-c3ccncc3)nc3c2Cc2ccccc2-3)cc1`, the inhibition in assay [1] was determined as 0%; in assay [2], 1.14%. Moreover, the IC50 in assay [3], in assay [4], in assay [5] and in assay [6] was more than 50 µM in each case.

Take `Oc1ccc(-c2cc(-c3ccccn3)nc3c2Cc2ccccc2-3)cc1`: the inhibition was found to be 0% in assay [1] and 14.8% in assay [2]. In addition, the IC50 in assay [3], in assay [4], in assay [5] and in assay [6] was more than 50 µM in each case.

Turning to `Oc1ccccc1-c1cc(-c2ccccn2)nc2c1Cc1ccccc1-2`, the inhibition is 0.5% in assay [1] and 15.2% in assay [2]. Besides, the IC50 in assay [3] is more than 50 µM; in assay [4] it was 29.6 µM; in assay [5], more than 50 µM; in assay [6], more than 50 µM.

With `Oc1cccc(-c2cc(-c3ccncc3)nc3c2Cc2ccccc2-3)c1`, the inhibition was 1.3% in assay [1] and 49.5% in assay [2]. In addition, the IC50 worked out at 1.94 µM in assay [3], 1.05 µM in assay [4], 4.36 µM in assay [5] and 2.41 µM in assay [6].
